From ChEMBL document CHEMBL4725345, “DFG-1 Residue Controls Inhibitor Binding Mode and Affinity, Providing a Basis for Rational Design of Kinase Inhibitor Selectivity” (J Med Chem, 2020)

How the values were obtained:
[1] = target: T1, Dual specificity protein kinase CLK1 (Homo sapiens, UniProt P49759); conditions: dose 10.0 µM, time 10.0 min
Target sequence in this assay (P49759 whole entry, looked up): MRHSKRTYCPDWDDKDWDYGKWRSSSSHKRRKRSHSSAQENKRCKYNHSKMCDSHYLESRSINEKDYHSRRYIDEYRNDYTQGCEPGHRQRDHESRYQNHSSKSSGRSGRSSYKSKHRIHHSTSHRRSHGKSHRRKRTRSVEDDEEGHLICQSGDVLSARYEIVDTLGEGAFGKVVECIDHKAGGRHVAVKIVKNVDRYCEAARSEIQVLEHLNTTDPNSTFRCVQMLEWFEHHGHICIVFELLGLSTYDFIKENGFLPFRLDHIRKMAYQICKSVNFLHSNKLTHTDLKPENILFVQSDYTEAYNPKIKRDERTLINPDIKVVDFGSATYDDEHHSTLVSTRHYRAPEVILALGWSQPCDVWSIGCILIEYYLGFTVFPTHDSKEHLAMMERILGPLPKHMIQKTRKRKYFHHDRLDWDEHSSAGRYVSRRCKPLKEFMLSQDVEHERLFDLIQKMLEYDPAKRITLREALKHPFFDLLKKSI

[2] = target: Dual specificity protein kinase CLK2 (Homo sapiens) (UniProt P49760); conditions: dose 10.0 µM, time 10.0 min
[3] = target: T2, Dual specificity protein kinase CLK3 (Homo sapiens, UniProt P49761); conditions: dose 10.0 µM, time 10.0 min
Target sequence in this assay (P49761 whole entry, looked up): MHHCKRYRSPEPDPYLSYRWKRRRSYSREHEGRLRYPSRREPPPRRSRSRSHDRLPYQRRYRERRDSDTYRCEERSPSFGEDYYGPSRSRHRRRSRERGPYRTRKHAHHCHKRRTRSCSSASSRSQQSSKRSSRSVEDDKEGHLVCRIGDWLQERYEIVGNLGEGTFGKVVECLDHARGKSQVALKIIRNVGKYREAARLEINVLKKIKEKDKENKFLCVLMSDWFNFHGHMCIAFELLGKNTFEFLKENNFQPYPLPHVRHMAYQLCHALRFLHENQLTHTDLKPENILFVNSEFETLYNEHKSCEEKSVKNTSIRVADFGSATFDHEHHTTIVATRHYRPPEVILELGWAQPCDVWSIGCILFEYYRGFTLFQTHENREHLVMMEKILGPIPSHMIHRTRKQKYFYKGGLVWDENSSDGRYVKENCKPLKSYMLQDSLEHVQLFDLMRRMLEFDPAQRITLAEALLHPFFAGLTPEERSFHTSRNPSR

[4] = target: High affinity nerve growth factor receptor (Homo sapiens) (UniProt P04629); test: Inhibition of human TrkA assessed as residual activity at 1 uM relative to control
[5] = target: Glycogen synthase kinase-3 beta (Homo sapiens) (UniProt P49841); test: Inhibition of human GSK3B assessed as residual activity at 1 uM relative to control
[6] = target: T3, Serine/threonine-protein kinase haspin (Homo sapiens) (UniProt Q8TF76); test: Inhibition of human Haspin assessed as residual activity at 1 uM relative to control
T3 sequence (whole entry): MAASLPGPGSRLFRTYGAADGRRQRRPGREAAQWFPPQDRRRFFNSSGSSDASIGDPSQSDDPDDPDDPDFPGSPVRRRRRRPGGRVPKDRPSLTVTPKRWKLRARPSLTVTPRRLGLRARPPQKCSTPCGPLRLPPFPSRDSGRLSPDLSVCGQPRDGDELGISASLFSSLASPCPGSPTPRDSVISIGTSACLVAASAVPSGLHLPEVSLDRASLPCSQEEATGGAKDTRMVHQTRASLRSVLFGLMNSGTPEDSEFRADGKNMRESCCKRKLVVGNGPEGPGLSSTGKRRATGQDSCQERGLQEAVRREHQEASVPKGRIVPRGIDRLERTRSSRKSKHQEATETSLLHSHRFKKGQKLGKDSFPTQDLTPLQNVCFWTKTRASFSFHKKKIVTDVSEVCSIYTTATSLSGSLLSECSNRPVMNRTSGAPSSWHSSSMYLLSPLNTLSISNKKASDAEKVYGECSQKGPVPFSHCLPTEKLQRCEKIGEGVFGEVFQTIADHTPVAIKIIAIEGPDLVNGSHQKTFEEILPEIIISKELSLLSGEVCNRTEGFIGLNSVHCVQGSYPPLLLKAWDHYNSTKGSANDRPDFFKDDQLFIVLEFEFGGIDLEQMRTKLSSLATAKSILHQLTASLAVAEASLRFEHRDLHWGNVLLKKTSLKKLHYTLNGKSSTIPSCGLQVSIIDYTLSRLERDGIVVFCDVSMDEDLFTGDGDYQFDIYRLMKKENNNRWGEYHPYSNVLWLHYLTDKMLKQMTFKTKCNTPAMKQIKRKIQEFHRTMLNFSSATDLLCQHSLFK

[7] = target: Interleukin-1 receptor-associated kinase 4 (Homo sapiens) (UniProt Q9NWZ3); test: Inhibition of human IRAK4 assessed as residual activity at 1 uM relative to control
Chain of Interleukin-1 receptor-associated kinase 4 (Homo sapiens) (Q9NWZ3 whole entry): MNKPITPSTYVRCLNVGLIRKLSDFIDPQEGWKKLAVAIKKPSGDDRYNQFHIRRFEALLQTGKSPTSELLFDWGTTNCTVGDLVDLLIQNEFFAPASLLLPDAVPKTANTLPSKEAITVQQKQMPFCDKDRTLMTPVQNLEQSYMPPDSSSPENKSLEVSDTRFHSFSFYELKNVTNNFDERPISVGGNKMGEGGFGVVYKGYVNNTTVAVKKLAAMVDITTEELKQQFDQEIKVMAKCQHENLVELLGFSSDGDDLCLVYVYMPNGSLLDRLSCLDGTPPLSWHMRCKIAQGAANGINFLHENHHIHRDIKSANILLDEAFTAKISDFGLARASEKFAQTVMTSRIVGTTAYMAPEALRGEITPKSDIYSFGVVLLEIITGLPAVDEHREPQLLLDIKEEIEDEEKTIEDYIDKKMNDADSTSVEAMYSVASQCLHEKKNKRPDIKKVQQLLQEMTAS

[8] = target: T4, Dual specificity protein kinase CLK4 (Homo sapiens, UniProt Q9HAZ1); test: Inhibition of human CLK4 by radiometric assay
[9] = target: T5, Dual specificity tyrosine-phosphorylation-regulated kinase 1A (Homo sapiens, UniProt Q13627); test: Inhibition of DYRK1A (unknown origin) by radiometric assay
[10] = target: Dual specificity tyrosine-phosphorylation-regulated kinase 2 (Homo sapiens, UniProt Q92630); test: Inhibition of human DYRK2 by radiometric assay
[11] = target: Homeodomain-interacting protein kinase 1 (Homo sapiens, UniProt Q86Z02); test: Inhibition of human HIPK1 by radiometric assay
[12] = target: Homeodomain-interacting protein kinase 2 (Homo sapiens, UniProt Q9H2X6); test: Inhibition of human HIPK2 by radiometric assay
Chain of Homeodomain-interacting protein kinase 2 (Q9H2X6 whole entry): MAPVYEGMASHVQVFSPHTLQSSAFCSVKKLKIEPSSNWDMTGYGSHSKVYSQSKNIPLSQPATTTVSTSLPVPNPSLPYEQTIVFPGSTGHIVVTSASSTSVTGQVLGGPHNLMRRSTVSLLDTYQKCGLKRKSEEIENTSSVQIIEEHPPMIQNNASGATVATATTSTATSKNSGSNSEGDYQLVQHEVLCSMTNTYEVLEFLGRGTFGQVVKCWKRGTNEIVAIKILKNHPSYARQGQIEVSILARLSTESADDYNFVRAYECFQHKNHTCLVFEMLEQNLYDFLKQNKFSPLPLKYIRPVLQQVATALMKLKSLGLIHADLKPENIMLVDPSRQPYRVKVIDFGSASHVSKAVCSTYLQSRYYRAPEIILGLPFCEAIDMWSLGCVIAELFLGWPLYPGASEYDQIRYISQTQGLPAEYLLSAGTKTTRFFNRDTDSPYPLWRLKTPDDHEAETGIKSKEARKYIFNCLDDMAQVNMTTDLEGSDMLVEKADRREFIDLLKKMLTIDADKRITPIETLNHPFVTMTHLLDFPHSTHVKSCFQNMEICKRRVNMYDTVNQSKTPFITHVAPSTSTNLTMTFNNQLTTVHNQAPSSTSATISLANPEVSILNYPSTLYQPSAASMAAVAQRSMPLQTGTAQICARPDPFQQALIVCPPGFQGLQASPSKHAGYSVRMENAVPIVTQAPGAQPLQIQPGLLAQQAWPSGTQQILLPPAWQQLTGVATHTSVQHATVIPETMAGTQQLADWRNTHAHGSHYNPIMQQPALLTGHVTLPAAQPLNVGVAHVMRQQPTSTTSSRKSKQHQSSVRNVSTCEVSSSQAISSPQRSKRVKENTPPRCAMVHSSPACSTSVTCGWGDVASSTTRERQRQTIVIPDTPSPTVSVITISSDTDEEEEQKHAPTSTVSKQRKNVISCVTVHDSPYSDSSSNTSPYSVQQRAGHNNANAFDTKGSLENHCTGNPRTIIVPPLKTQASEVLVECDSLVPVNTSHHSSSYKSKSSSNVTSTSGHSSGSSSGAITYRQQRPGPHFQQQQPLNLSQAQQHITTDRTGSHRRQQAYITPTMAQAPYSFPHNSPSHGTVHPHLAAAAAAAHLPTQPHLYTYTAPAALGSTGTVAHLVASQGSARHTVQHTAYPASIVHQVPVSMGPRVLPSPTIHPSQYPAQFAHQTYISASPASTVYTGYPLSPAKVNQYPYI

[13] = target: Homeodomain-interacting protein kinase 3 (Homo sapiens, UniProt Q9H422); test: Inhibition of human HIPK3 by radiometric assay
[14] = target: Serine/threonine-protein kinase pim-3 (Homo sapiens) (UniProt Q86V86); test: Binding affinity to PIM3 (unknown origin) assessed as change in melting temperature at 10 uM incubated for 10 mins using SYPRO orange dye by RT-PCR-based fluorescence assay
Summary of the method: (§1)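 Recombinant kinase domain at 2 μM in 10 mM HEPES pH 7.5, 500 mM NaCl, mixed with 10 μM inhibitor for 10 min at room temperature; SYPRO orange added at 1:1000; temperature-dependent unfolding fluorescence read on a real-time PCR instrument; Tm shift derived by a previously described method.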

[15] = target: T6, Dual specificity tyrosine-phosphorylation-regulated kinase 2 (Homo sapiens) (UniProt Q92630); test: Binding affinity to DYRK2 (unknown origin) assessed as change in melting temperature at 10 uM incubated for 10 mins using SYPRO orange dye by RT-PCR-based fluorescence assay
T6 sequence (whole entry): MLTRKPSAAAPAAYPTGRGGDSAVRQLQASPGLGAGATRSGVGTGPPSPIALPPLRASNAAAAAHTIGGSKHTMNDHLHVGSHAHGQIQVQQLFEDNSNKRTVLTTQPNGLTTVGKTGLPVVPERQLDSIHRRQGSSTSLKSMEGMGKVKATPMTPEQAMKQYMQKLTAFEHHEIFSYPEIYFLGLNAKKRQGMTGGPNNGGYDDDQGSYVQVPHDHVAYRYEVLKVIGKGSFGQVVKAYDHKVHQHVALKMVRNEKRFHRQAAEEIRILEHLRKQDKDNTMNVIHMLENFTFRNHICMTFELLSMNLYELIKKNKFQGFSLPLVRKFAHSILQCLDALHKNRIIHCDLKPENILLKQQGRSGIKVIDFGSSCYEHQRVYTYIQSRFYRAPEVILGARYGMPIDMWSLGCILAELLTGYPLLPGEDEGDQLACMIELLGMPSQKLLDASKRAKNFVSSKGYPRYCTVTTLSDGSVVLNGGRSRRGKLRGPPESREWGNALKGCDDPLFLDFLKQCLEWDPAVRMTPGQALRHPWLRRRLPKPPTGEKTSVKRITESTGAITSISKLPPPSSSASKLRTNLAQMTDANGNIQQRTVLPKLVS
Summary of the method: as §1

[16] = target: Serine/threonine-protein kinase 17B (Homo sapiens) (UniProt O94768); test: Binding affinity to DRAK2 (unknown origin) assessed as change in melting temperature at 10 uM incubated for 10 mins using SYPRO orange dye by RT-PCR-based fluorescence assay
Summary of the method: as §1

Homo sapiens [17] = species: Homo sapiens; test: Binding affinity to CLK1 V324A mutant (unknown origin) assessed as change in melting temperature at 10 uM incubated for 10 mins using SYPRO orange dye by RT-PCR-based fluorescence assay
Summary of the method: as §1

Homo sapiens [18] = species: Homo sapiens; test: Binding affinity to CLK3 A319V mutant (unknown origin) assessed as change in melting temperature at 10 uM incubated for 10 mins using SYPRO orange dye by RT-PCR-based fluorescence assay
Summary of the method: as §1

[19] = target: T4, Dual specificity protein kinase CLK4; conditions: dose 10.0 µM, time 10.0 min
Target sequence in this assay (Q9HAZ1 whole entry, looked up): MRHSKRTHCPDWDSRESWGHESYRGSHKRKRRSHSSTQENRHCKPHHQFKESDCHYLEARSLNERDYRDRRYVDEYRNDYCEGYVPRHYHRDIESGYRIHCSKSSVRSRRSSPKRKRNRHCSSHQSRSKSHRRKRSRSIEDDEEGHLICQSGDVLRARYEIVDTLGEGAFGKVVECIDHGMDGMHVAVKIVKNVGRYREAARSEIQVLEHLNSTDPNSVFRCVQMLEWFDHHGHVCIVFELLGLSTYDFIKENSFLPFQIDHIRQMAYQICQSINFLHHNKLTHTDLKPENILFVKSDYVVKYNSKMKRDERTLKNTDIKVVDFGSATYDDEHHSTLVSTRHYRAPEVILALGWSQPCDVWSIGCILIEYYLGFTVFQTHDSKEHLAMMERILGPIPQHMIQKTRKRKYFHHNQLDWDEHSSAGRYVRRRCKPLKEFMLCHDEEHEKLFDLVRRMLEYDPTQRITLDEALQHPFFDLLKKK

[20] = target: Serine/threonine-protein kinase pim-1 (Homo sapiens) (UniProt P11309); test: Binding affinity to PIM1 (unknown origin) assessed as change in melting temperature at 10 uM incubated for 10 mins using SYPRO orange dye by RT-PCR-based fluorescence assay
[21] = target: Casein kinase I isoform epsilon (Homo sapiens) (UniProt P49674); test: Binding affinity to CSNK1E (unknown origin) assessed as change in melting temperature at 10 uM incubated for 10 mins using SYPRO orange dye by RT-PCR-based fluorescence assay
Summary of the method: as §1

[22] = Inhibition of recombinant CLK3 A319V mutant (unknown origin) using Ac-ERMRPRKRQGSVdP(Sox)G-NH2 as substrate after 5 mins by Omnia Kinase Assay; design: species or system Homo sapiens
[23] = target: T5, Dual specificity tyrosine-phosphorylation-regulated kinase 1A; conditions: dose 10.0 µM, time 10.0 min
[24] = target: T3, Serine/threonine-protein kinase haspin (Homo sapiens); test: Binding affinity to haspin (unknown origin) assessed as change in melting temperature at 10 uM incubated for 10 mins using SYPRO orange dye by RT-PCR-based fluorescence assay
Summary of the method: as §1

[25] = target: Tyrosine-protein kinase Fes/Fps (Homo sapiens) (UniProt P07332); test: Binding affinity to FES (unknown origin) assessed as change in melting temperature at 10 uM incubated for 10 mins using SYPRO orange dye by RT-PCR-based fluorescence assay
Summary of the method: as §1

[26] = target: Casein kinase II subunit alpha' (Homo sapiens) (UniProt P19784); test: Binding affinity to CK2A2 (unknown origin) assessed as change in melting temperature at 10 uM incubated for 10 mins using SYPRO orange dye by RT-PCR-based fluorescence assay
Summary of the method: as §1

[27] = target: Serine/threonine-protein kinase 17A (Homo sapiens) (UniProt Q9UEE5); test: Binding affinity to DRAK1 (unknown origin) assessed as change in melting temperature at 10 uM incubated for 10 mins using SYPRO orange dye by RT-PCR-based fluorescence assay
Chain of Serine/threonine-protein kinase 17A (Homo sapiens) (Q9UEE5 whole entry): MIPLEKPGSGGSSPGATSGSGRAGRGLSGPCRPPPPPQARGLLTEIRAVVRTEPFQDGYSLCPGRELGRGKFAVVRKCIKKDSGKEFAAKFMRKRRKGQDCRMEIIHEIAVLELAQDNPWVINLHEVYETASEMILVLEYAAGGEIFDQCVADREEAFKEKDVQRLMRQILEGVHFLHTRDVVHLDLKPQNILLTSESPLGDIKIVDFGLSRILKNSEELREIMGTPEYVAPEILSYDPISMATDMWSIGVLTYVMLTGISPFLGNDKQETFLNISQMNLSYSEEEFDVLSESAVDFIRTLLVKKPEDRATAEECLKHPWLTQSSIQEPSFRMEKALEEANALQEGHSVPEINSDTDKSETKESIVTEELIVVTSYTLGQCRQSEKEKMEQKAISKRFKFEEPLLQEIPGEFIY
Summary of the method: as §1

[28] = target: Serine/threonine-protein kinase 33 (Homo sapiens) (UniProt Q9BYT3); test: Binding affinity to STK33 (unknown origin) assessed as change in melting temperature at 10 uM incubated for 10 mins using SYPRO orange dye by RT-PCR-based fluorescence assay
Chain of Serine/threonine-protein kinase 33 (Homo sapiens) (Q9BYT3 whole entry, looked up): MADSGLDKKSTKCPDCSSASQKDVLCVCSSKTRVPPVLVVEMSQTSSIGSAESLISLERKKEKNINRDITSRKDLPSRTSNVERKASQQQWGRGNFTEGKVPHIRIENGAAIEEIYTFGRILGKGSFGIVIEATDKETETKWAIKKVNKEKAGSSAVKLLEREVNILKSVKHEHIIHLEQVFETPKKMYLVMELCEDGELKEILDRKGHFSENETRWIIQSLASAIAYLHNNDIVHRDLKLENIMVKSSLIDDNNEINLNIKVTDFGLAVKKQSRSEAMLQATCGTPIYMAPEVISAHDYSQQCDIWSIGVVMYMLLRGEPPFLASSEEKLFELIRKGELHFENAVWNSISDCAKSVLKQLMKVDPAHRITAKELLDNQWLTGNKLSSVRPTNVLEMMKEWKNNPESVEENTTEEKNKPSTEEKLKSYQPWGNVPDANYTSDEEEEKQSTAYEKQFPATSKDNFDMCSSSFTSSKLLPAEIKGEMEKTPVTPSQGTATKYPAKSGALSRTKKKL
Summary of the method: as §1

[29] = target: cAMP-dependent protein kinase catalytic subunit PRKX (Homo sapiens) (UniProt P51817); test: Binding affinity to PRKX (unknown origin) assessed as change in melting temperature at 10 uM incubated for 10 mins using SYPRO orange dye by RT-PCR-based fluorescence assay
Summary of the method: as §1

[30] = target: T1, Dual specificity protein kinase CLK1; test: Inhibition of full length wild type CLK1 (unknown origin) expressed in HEK293 cells incubated for 2 hrs followed by NanoBRET NanoGlo Substrate addition by NanoBRET assay; assay type: cell-based
[31] = Inhibition of CLK1 V324A mutant (unknown origin) expressed in HEK293 cells incubated for 2 hrs followed by NanoBRET NanoGlo Substrate addition by NanoBRET assay; assay type: cell-based, Homo sapiens
Homo sapiens [32] = species: Homo sapiens; test: Selectivity ratio of Ki for CLK1 V324A mutant (unknown origin) expressed in HEK293 cells to Ki for wild type CLK1 (unknown origin); assay type: cell-based
Summary of the method: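 Full-length CLK1 wild type and V324A, NanoLuc-fused (N-terminal for WT, C-terminal for mutant), transfected into HEK293T cells and expressed for 20 h at 37 °C, 5% CO2. Cells in Opti-MEM were incubated 2 h with serially varied inhibitor plus 1 μM Tracer K5. BRET was read at 450/610 nm, and mBU was fitted to give IC50. […] Biological duplicates; mutant/WT Ki ratio.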

[33] = target: T2, Dual specificity protein kinase CLK3; test: Inhibition of recombinant CLK3 (unknown origin) using Ac-ERMRPRKRQGSVdP(Sox)G-NH2 as substrate after 5 mins by Omnia Kinase Assay
[34] = target: cGMP-dependent protein kinase 1 (Homo sapiens) (UniProt Q13976); conditions: dose 10.0 µM, time 10.0 min

Chain of Dual specificity protein kinase CLK2 (Homo sapiens) (P49760 whole entry, looked up): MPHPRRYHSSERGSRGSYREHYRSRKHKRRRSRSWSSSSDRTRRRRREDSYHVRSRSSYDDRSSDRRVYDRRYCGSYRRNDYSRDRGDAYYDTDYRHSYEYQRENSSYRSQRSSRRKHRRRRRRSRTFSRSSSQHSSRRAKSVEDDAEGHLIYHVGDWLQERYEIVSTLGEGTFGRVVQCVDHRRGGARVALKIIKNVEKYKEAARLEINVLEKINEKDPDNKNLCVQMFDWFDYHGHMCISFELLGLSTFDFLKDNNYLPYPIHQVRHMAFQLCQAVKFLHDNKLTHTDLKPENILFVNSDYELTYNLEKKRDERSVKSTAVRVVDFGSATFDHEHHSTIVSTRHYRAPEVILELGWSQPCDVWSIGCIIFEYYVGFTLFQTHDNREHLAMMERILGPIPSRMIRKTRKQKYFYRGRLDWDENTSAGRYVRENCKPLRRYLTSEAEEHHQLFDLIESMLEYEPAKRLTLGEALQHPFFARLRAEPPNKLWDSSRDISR

Cn1cc(-c2ccc3occ(-c4cccc(Oc5ccccc5)c4)c3n2)cn1
ΔTm [1]: 12.3 °C
ΔTm [2]: 8.3 °C
ΔTm [3]: 4.8 °C

Cn1cc(-c2ccc3occ(-c4cccc(-c5ccncc5)c4)c3n2)cn1
Activity [4]: < 50%
Activity [5]: < 50%
Activity [6]: < 50%
Activity [7]: < 50%
IC50 [8]: 0.012 µM
IC50 [9]: 0.213 µM
IC50 [10]: 1.31 µM
IC50 [11]: 0.187 µM
IC50 [12]: 0.029 µM
IC50 [13]: 0.159 µM

Nc1nccc(-c2ccc3noc(-c4ccc(Cl)cc4)c3c2)n1
ΔTm [14]: > 4 °C
ΔTm [15]: > 6 °C
ΔTm [16]: > 6 °C
ΔTm [1]: > 6 °C
ΔTm [2]: > 6 °C

COC(=N)c1nc2ccc3ncnc(Nc4ccc(OC)cc4F)c3c2s1
ΔTm (Homo sapiens [17]): 3.8 °C
ΔTm (Homo sapiens [18]): 9.2 °C
ΔTm [19]: 9.6 °C
ΔTm [1]: 10.3 °C
ΔTm [2]: 7 °C
ΔTm [3]: 3.4 °C

CCN1/C(=C\C(C)=O)Sc2ccc(OC)cc21
ΔTm [20]: > 4 °C
ΔTm [14]: > 4 °C
ΔTm [15]: > 6 °C
ΔTm [21]: > 4 °C
Ki [22]: 0.32 µM
ΔTm [19]: > 6 °C
ΔTm [1]: > 6 °C
ΔTm [2]: > 4 °C
ΔTm [23]: > 6 °C
ΔTm [3]: 3 °C

O=C1NCc2ccc3c(-c4cccc(Cl)c4)c[nH]c3c21
ΔTm [19]: 10.1 °C
ΔTm [1]: 9.8 °C
ΔTm [2]: 4.9 °C
ΔTm [3]: 2.3 °C

Cn1c2c(c3ccc(Cl)c(Cl)c31)C(C#N)C1(CCNCC1)NC2=O (stereo unspecified)
ΔTm [24]: > 4 °C
ΔTm [25]: > 4 °C
ΔTm [26]: > 4 °C
ΔTm [27]: > 4 °C
ΔTm [28]: > 4 °C
ΔTm [29]: > 4 °C
Ki [30]: 0.14 µM
Ki [31]: 2.81 µM
Ratio Ki (Homo sapiens [32]): 20.6
Ki [33]: 26.9 µM
Ki [22]: 0.85 µM
ΔTm [19]: > 4 °C
ΔTm [2]: 3.5 °C
ΔTm [34]: > 6 °C
ΔTm [3]: 1.4 °C

CCOC(=O)c1c(/C(C#N)=C/N)c2ccc(Cl)c(Cl)c2n1C
Ratio Ki (Homo sapiens [32]): 9

CCOc1ccc2c(-c3ccnc(Nc4cc(OC)cc(C(F)(F)F)c4)n3)cnn2n1
Ratio Ki (Homo sapiens [32]): 9
ΔTm (Homo sapiens [17]): 2.5 °C
ΔTm (Homo sapiens [18]): 5.5 °C
ΔTm [19]: 9 °C
ΔTm [1]: 9 °C
ΔTm [2]: 8.4 °C
ΔTm [3]: 2 °C
